# Screens deposited in PubChem by NMMLSC.
# Avidin fluor = green autofluorescence of compounds with avidin beads – biophysical, 488/530 nm, flow cytometry, artefact control, profiling panel | compound fluorescence 488/530 nm; stronger effect = higher value | fluorescence (KMESF) at 10 µM | 220,000 tested, 0.38% active | AID 1775, 2009; in the data active means fluorescence above about 47
# GSH fluor = compound fluorescence on glutathione beads, profiling panel, artefact control, biophysical, 488/530 nm, flow cytometry. GSH beads flow cytometry, compound fluorescence 488/530 nm; stronger effect = higher value. 190,000 tested, 0.25% active. AID 1776, 2009. fluorescence (KMESF) at 10 µM; in the data active means fluorescence above about 89;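 further: glutathione beads carrying GST-tagged Bcl family fusion proteins plus one bare bead set; values are compound well signal with DMSO vehicle wells as background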
# Pemphigus Ab inh = inhibitors of pemphigus antibody binding to DSG3, primary screen, biochemical, bead-based, flow cytometry, scFv-GFP; AID 588358, 2011; 310,000 tested, 0.48% active; Desmoglein-3 (Homo sapiens), P32926; DSG3-coupled beads, scFv-anti-DSG3-GFP binding; stronger effect = lower value; binding (percent of control), % at 10 µM;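 active means binding more than 3 SD below its plate's average and above zero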;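 further: hits lower antibody fragment binding to DSG3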
# Arr AP2 block = inhibitors of beta-arrestin/AP2 binding, primary screen, biochemical, GPCR trafficking, flow cytometry | FITC-arrestin peptide / GST-AP2 beads; AP2 beta2 appendage carries R879A mutation | inhibition, % at 10 µM | 340,000 tested, 0.31% active | AID 504490, 2011;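 active means inhibition above a set limit, near 3 SD of compounds lacking own fluorescence, cut at about 54% in these data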;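 further: plate controls were DMSO wells for no effect and 5 µM unlabelled arrestin peptide for full effect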
#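 System: GST-AP2 R879A glutathione beads. Medium: PBS with 0.05% Tween 20 and 0.1% BSA. Also added: FITC-arrestin peptide, 50 nM. Incubation: 12 min plus 1 h, RT. Measured by: high-throughput flow cytometry of beads, ex 488, em 535 nm. Evaluation: percent drop in bead-associated FITC signal.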
# * = called active by the depositor; ? = inconclusive; . = no result given. Rows were chosen to be rich in hits. Some 1.1% of all compounds tested hit in one or more screens of this group.
SMILES,Avidin fluor,GSH fluor,Pemphigus Ab inh,Arr AP2 block
Cc1cc(NC(=O)CS(=O)(=O)c2cn(Cc3ccc(F)cc3)c3ccccc23)no1,6,28,-23*,-2
Cc1ccc(S(=O)(=O)Nc2nc(C)c(NC(=O)OCCCl)s2)cc1,62*,27,94,-3
Cc1ccccc1NS(=O)(=O)c1cccc(C(=O)Nc2cccc(C(=O)O)c2)c1,.,.,98,16
COc1ccccc1CNC(=O)COC(=O)c1ccccn1,.,.,102,-5
COCc1ccc(CN2CCC(C(=O)Nc3cccc(-c4cscn4)c3)CC2)o1,.,.,.,-4
Cc1ccc(C)c(N(CC(=O)N/N=C/c2ccc(-c3ccc([N+](=O)[O-])cc3)o2)S(=O)(=O)c2ccccc2)c1,8,12,85*,16
O=C(Nc1cc(S(=O)(=O)N2CCOCC2)ccc1N1CCCC1)c1cc(=O)[nH]c2ccccc12,.,.,90,-1
Cc1ccc([N+](=O)[O-])cc1S(=O)(=O)Nc1ccc(C(=O)NCC2CCCO2)cc1 (stereo not given),.,.,108,3
COCc1ccc(C(=O)N2CCCC(C(=O)c3ccc(SC)cc3)C2)o1 (stereo not given),.,.,101,16
COC(=O)c1ccc(-c2ccc(C(=O)N3CCCN(C)CC3)cc2)cc1,6,256*,.,.
N#CC1=C(N)Oc2n[nH]c(-c3cccs3)c2C1c1cccs1 (stereo not given),48*,16,101,-1
Cc1ccc(S(=O)(=O)N(C)C)cc1NC(=S)N1CCN(Cc2ccc3c(c2)OCO3)CC1,10,12,98,-19
COCCNc1nc(-c2cc(C)n(CCc3ccc(OC)cc3)c2C)cs1,5,11,89*,-4
Cc1ccc(S(=O)(=O)NC(=O)NCC2CCN(S(=O)(=O)c3ccccc3)CC2)cc1,.,.,94,5
CCOc1ccc2nc(SCC(=O)N3CCCc4ccccc43)sc2c1,19,29,97,-2
COc1ccc([C@H]2CC(=O)C=C(c3ccc(CNC(=O)OC(C)(C)C)cc3)C2)cc1,.,.,103,22
COc1ccc(OC)c(NC(=O)Nc2cccnc2)c1,.,.,116,-5
CCSC1=N/C(=C\c2ccc3c(c2)OCO3)C(=O)S1,21,12,102,-8
CC(=O)OCC(=O)Nc1cc(S(=O)(=O)N2CCCCCC2)ccc1Cl,24,12,71*,1
O=C(C[C@H]1C/C=C\C[C@H](Cc2ccc(F)cc2)C(=O)O[C@@H](c2ccccc2)CNC1=O)NCCO,.,.,104,1
Cc1cccc(C)c1NC(=O)C1CCCN1S(=O)(=O)c1ccccc1 (stereo not given),.,.,.,-11
Cn1cc(CN2CCN(Cc3ccccc3)C(CCO)C2)c(-c2ccccc2)n1 (stereo not given),9,8,95,-1
O=C1COc2ccc3ccccc3c21,.,.,102,10
Cc1ccc(-n2c3nc(=O)[nH]c(=O)c-3cc3cc([N+](=O)[O-])ccc32)cc1,55*,12,102,-10
CC1(C)Cc2c(sc3nnn(CC(=O)Nc4ccccc4)c(=O)c23)CO1,92*,.,.,-9
SMILES,Avidin fluor,GSH fluor,Pemphigus Ab inh,Arr AP2 block
CCC(C)(C)NC(=O)CN(Cc1ccc2c(c1)OCO2)C(=O)CCC(=O)Nc1cc(C)ccn1,.,.,97,0
O=C(C[C@H]1C[C@H](C(=O)N2CCCCC2)[C@@]2(CCc3ccccc3)c3[nH]c4cc(-c5ccco5)ccc4c3CCN2C1=O)NCc1ccco1,.,.,96,1
Cc1[nH]c2ccccc2c1-c1csc(NC(=O)CSCC(=O)O)n1,3,.,106,5
Cc1ccc(-n2nnnc2SCC(=O)c2c(N)n(CC(C)C)c(=O)n(C)c2=O)cc1,8,35,84*,10
CCCCN1C(=O)c2ccc(C(=O)Nc3c(N)n(CCCC)c(=O)n(C)c3=O)cc2C1=O,8,271*,103,.
CCOC(=O)C1(Cc2cccc(OC)c2)CCN(Cc2cccc3c2OCO3)CC1,6,15,100,-13
Cc1cc(=O)oc2cc(OCC(=O)Nc3ccc(S(=O)(=O)N(C)C)cc3)ccc12,6,.,71*,20
CCOC(=O)C1=CNS(=O)(=O)NC1c1ccc(C#N)cc1 (stereo not given),.,.,106,10
C=CCn1c2ccccc2c2nnc(SCC(=O)NC(C(=O)OC)C(C)C)nc21 (stereo not given),119*,23,108,8
O=C(Nc1ccccc1)Nc1ccc(Cl)nc1Cl,.,.,.,6
CCCCCCc1nc(C(N)=O)c2[nH]c(=O)n(-c3ccccc3F)c2n1,.,.,62*,1
CCC(CC)C(=O)Nc1c(C)n(C)n(-c2ccccc2)c1=O,4,15,85,13
O=C(COc1coc(CN2CCc3ccccc3C2)cc1=O)Nc1cccc(Cl)c1,.,.,103,2
Cc1nnc(NC(=O)C(C)Sc2nnc(CCNC(=O)c3ccccc3F)n2C)s1 (stereo not given),.,.,?,-2
O=C(NCc1ccc(Cl)cc1)c1ccncc1,.,.,83*,12
CCCCN1C(=O)/C(=C2/Sc3ccc(OC)cc3N2CC)SC1=S,.,.,127,-5
CCOc1ccc(C(=O)CCNC(Cc2cnc[nH]2)C(=O)O)cc1 (stereo not given),31,7,102,-4
O=C(Nc1ccc(Br)cc1)c1cnccn1,8,22,100,10
Cc1cc(C(C)(C)C)oc1C(=O)Nc1ccc(CC(=O)O)cc1,4,239*,100,41
O=C(Nc1ccc2oc(=O)ccc2c1)c1ccc(-c2cccc([N+](=O)[O-])c2)o1,65*,.,103,7
Cc1oc(C)c2c(=O)ccc3c(c12)OC(N)=C(C#N)C3c1ccccc1 (stereo not given),6,585*,93,5
O=C1C=CC(=O)c2c(O)c(CO)c(CO)c(O)c21,.,.,25*,58*
CS(=O)(=O)N1CCC(C(=O)Nc2ccc(F)cc2F)CC1,79*,24,103,-3
Nn1c(SCc2cn3ccsc3n2)nnc1-c1ccncc1,7,266*,89,-4
CC(=O)c1cccc(NC(=O)C2CC(=O)N(C3CCCC3)C2)c1 (stereo not given),.,.,121,34
SMILES,Avidin fluor,GSH fluor,Pemphigus Ab inh,Arr AP2 block
Cc1ccc2c(CSc3nnc(C4CC4)n3N)cc(=O)oc2c1,9,262*,104,-9
CC(C)N(Cc1ccccc1)C(=O)Cn1c(=O)cnc2ccccc21,49*,.,97,-10
S=c1[nH]nc(-c2ccccn2)n1/N=C/c1ccc(Br)s1,13,19,65*,9
COc1ccc(/C=N/n2c(C)cc(C)c(C(N)=O)c2=O)cc1,7,255*,100,10
CCOc1ccc(C=NNc2ccc(S(=O)(=O)Nc3ccccc3C(=O)O)cc2[N+](=O)[O-])cc1,.,.,89*,36
O=C(Cn1cc(C(=O)c2cccs2)c2ccccc21)NC1CCCCC1,5,49,45*,35
